# According to ChEMBL document CHEMBL4842369, “Synthesis, structure-activity relationship and antiviral activity of indole-containing inhibitors of Flavivirus NS2B-NS3 protease” (Eur J Med Chem, 2021):
# Activity calls are given as the source filed them. No cut-off for these calls is given here.
# Tests used:
# Nonstructural protein 3 = Nonstructural protein 3 (Zika virus, UniProt A0A024AXB9); assay: Inhibition of Zika virus recombinant NS2B (47 to 95 residues)/NS3 (1 to 177 residues) protease expressed in Escherichia coli BL21 using Bz-Nle-Lys-Lys-Arg-AMC as substrate preincubated for 10 mins by fluorescence-based biochemical assay
# Sequence of Nonstructural protein 3 (A0A024AXB9 whole entry, the tested form may be a part): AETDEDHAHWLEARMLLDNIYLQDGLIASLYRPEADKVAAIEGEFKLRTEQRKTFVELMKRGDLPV
# In short: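 ZIKV NS2B-NS3 protease at 1 nM, with 10 µM Bz-Nle-Lys-Lys-Arg-AMC in 20 mM HEPES pH 7.3 containing 0.05% Triton X-100. Compound at increasing concentrations in triplicate, pre-incubated with enzyme 10 min before substrate. Fluorescence (Ex 360/Em 460 nm) read every 30 s. IC50 from dose-response curve fit, 3 independent experiments, standard deviation.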
# U-87 MG = assay: Cytotoxicity against human U87 cells assessed as inhibition of growth by MTT assay; assay type: cell-based; settings: u-87mg atcc
# Genome polyprotein [1] = molecular target: Genome polyprotein (dengue virus type 2, UniProt P29990); assay: Inhibition of Dengue virus 2 NS2B (50 to 95 residues)/NS3 (1 to 182 residues) protease expressed in Escherichia coli BL21 using Bz-Nle-Lys-Lys-Arg-AMC as substrate preincubated for 10 mins by fluorescence-based biochemical assay
# In short: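 Recombinant DENV-2 NS2B-NS3 protease assayed like the ZIKV protease. Bz-Nle-Lys-Lys-Arg-AMC substrate, compound pre-incubated with enzyme 10 min, fluorescence monitored at Ex 360/Em 460 nm. IC50 from dose-response fit of triplicate samples at increasing concentrations.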
# Genome polyprotein [2] = molecular target: Genome polyprotein (West Nile virus, UniProt P06935); assay: Inhibition of West Nile virus NS2B (49 to 96 residues)/NS3 (2 to 184 residues) protease expressed in Escherichia coli BL21 using Bz-Nle-Lys-Lys-Arg-AMC as substrate preincubated for 10 mins by fluorescence-based biochemical assay
# Sequence of Genome polyprotein (West Nile virus, UniProt P06935) (P06935 1371-1501 limits assumed): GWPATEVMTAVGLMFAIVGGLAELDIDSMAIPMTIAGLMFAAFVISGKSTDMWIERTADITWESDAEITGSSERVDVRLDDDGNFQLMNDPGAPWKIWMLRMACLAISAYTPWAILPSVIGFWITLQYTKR
# Sequence of Genome polyprotein (West Nile virus, UniProt P06935) (P06935 1502-2120 limits assumed): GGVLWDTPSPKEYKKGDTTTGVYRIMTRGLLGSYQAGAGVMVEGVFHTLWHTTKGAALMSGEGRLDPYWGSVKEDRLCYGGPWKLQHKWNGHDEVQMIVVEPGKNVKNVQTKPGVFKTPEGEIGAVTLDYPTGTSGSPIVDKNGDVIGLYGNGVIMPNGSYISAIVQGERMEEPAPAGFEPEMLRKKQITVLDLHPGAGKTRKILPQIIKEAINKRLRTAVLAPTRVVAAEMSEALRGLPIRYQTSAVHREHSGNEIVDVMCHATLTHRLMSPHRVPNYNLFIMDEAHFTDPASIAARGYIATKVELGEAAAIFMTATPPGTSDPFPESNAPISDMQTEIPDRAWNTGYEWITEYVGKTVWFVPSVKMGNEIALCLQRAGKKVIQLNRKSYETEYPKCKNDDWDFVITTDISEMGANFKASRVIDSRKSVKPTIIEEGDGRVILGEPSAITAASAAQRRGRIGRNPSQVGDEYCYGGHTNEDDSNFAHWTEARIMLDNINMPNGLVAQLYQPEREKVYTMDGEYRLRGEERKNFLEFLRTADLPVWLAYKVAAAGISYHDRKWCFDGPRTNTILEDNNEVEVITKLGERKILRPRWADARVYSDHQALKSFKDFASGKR
# In short: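 Recombinant WNV NS2B-NS3 protease, tested in the same way as the Zika protease assay. Compound was preincubated with enzyme for 10 min before Bz-Nle-Lys-Lys-Arg-AMC was added. Hydrolysis was followed as AMC fluorescence (Ex 360/Em 460 nm) read every 30 s. IC50 was derived by dose-response curve fitting.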
# Zika virus = assay: Antiviral activity against Zika virus infected in human U87 cells assessed as reduction in infectious virus in supernatant by measuring infection of Vero cells incubated with supernatant of viral infected U87 cells and measured following infection of supernatants with Vero cells for 7 days by MTT assay; assay type: functional; settings: U-87 MG, 168 h, time 7 day
# In short: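 U87 cells (2×10^4/well) in DMEM with 2% FBS, infected with ZIKV FLR strain (passage-3 stock) at MOI 0.01 for 1 h, then PBS-washed. Compound added in triplicate, 2 days at 37 °C. Half-log dilutions of supernatant put on Vero monolayers in quadruplicate for 7 days. CPE by microscopy then MTT. TCID50 from highest dilution infecting 2/4 wells. At least 2 independent experiments.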
# [3] = molecular target: Genome polyprotein (dengue virus type 2) (UniProt P29990); assay: Competitive inhibition of Dengue virus 2 NS2B (50 to 95 residues)/NS3 (1 to 182 residues) protease expressed in Escherichia coli BL21 using increased concentration of Bz-Nle-Lys-Lys-Arg-AMC substrate
# In short: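 Steady-state kinetics. Initial velocities were measured across a range of inhibitor concentrations and substrate levels. […] Fluorescence was read at Ex 360/Em 460 nm. An IC50 was fitted at each substrate level and plotted against substrate concentration to assign the mode of inhibition.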
SMILES,IC50 (Nonstructural protein 3) [µM],also measured
O=C(NCC1CCNCC1)c1cc2cc(-c3cccnc3)ccc2[nH]1,> 50,–
O=C(NCC1CCNCC1)c1cc2ccc(-c3ccc(F)cc3)cc2[nH]1,14.4,–
N#Cc1ccc(-c2ccc3[nH]cc(C(=O)NC4CCNCC4)c3c2)cc1,> 50,–
O=C(NC1CCNCC1)c1cc2ccc(-c3ccncc3)cc2[nH]1,9.8,–
O=C(NCC1CCNCC1)c1cc2ccc(-c3ccc(OC(F)(F)F)cc3)cc2[nH]1,–,CC50 (U-87 MG): > 10 µM; IC50 (Genome polyprotein [1]): 10.7 µM; IC50 (Genome polyprotein [2]): 16 µM; EC68 (Zika virus): > 10 µM
O=C(NCC1CCNCC1)c1cc2ccc(-c3ccc(Oc4ccccc4)cc3)cc2[nH]1,1.6,CC50 (U-87 MG): > 10 µM; IC50 (Genome polyprotein [1]): 6.5 µM; IC50 (Genome polyprotein [2]): 6.6 µM; EC68 (Zika virus): 2.5 µM
O=C(NCC1CCNCC1)c1c[nH]c2ccc(-c3ccc(F)cc3)cc12,> 50,–
COc1ccc(-c2ccc3cc(C(=O)NCC4CCNCC4)[nH]c3c2)cc1,1,IC50 (Genome polyprotein [1]): 10.6 µM; IC50 (Genome polyprotein [2]): 20.1 µM
O=C(NCC1CCNCC1)c1c[nH]c2cc(-c3ccoc3)c(-c3ccoc3)cc12,0.37,CC50 (U-87 MG): > 10 µM; IC50 (Genome polyprotein [1]): 3.1 µM; IC50 (Genome polyprotein [2]): 3.7 µM; EC68 (Zika virus): 3 µM
O=C(NCC1CCNCC1)c1cc2cc(-c3ccc(N4CCNCC4)cc3)ccc2[nH]1,8.8,–
O=C(NCC1CCNCC1)c1cc2ccc(-c3cccnc3)cc2[nH]1,27.2,–
O=C(NCC1CCNCC1)c1cc2ccc(-c3ccoc3)cc2[nH]1,0.32,Activity [3]: inactive; CC50 (U-87 MG): > 10 µM; IC50 (Genome polyprotein [1]): 1.6 µM; IC50 (Genome polyprotein [2]): 5.7 µM; EC68 (Zika virus): 1 µM
O=C(NCC1CCNCC1)c1cc2cc(-c3ccc(N4CCCCC4)cc3)ccc2[nH]1,11.4,IC50 (Genome polyprotein [1]): 40.2 µM; IC50 (Genome polyprotein [2]): 31 µM
N#Cc1ccc(-c2ccc3c(C(=O)NCC4CCNCC4)c[nH]c3c2)cc1,21.8,IC50 (Genome polyprotein [1]): 12 µM; IC50 (Genome polyprotein [2]): 50.5 µM
O=C(NCC1CCNCC1)c1c[nH]c2cc(-c3ccc(Cl)nc3)ccc12,42,–
O=C(NCC1CCNCC1)c1c[nH]c2cc(-c3ccncc3)ccc12,0.39,–
CC(C)(C)c1ccc(-c2ccc3c(C(=O)NCC4CCNCC4)c[nH]c3c2)cc1,5,IC50 (Genome polyprotein [1]): 30.4 µM; IC50 (Genome polyprotein [2]): 35.1 µM
NC(=O)c1ccc(-c2ccc3cc(C(=O)NCC4CCNCC4)[nH]c3c2)cc1,7.1,–
O=C(NCC1CCNCC1)c1cc2ccc(-c3ccncc3)cc2[nH]1,19.7,–
O=C(NCCC1CCNCC1)c1c[nH]c2cc(-c3ccncc3)ccc12,0.63,CC50 (U-87 MG): > 10 µM; EC68 (Zika virus): 10 µM
COc1cc(-c2ccc3[nH]cc(C(=O)NC4CCNCC4)c3c2)cc(OC)c1OC,> 50,–
O=C(NCC1CCNCC1)c1c[nH]c2cc(-c3cn[nH]c3)ccc12,5.7,IC50 (Genome polyprotein [1]): 48.3 µM; IC50 (Genome polyprotein [2]): 42 µM
Cc1cc(C#N)ccc1-c1ccc2[nH]c(C(=O)NCC3CCNCC3)cc2c1,40.2,IC50 (Genome polyprotein [1]): > 50 µM; IC50 (Genome polyprotein [2]): > 50 µM

SMILES,IC50 (Nonstructural protein 3) [µM],also measured
NCc1ccc(-c2ccc3c(C(=O)NCC4CCNCC4)c[nH]c3c2)cc1,> 50,–
CC(C)(C)c1ccc(-c2cc3[nH]cc(C(=O)NC4CCNCC4)c3cc2-c2ccc(C(C)(C)C)cc2)cc1,4.5,–
O=C(NCC1CCNCC1)c1cc2ccc(C3=CCOCC3)cc2[nH]1,2.2,–
O=C(NCC1CCNCC1)c1c[nH]c2ccc(-c3ccc(F)cc3F)cc12,> 50,–
O=C(NCC1CCNCC1)c1cc2ccccc2[nH]1,24.6,–
COc1cc(-c2ccc3c(C(=O)NCC4CCNCC4)c[nH]c3c2)cc(OC)c1OC,> 50,–
O=C(NCC1CCNCC1)c1c[nH]c2cc(-c3cccnc3)ccc12,1.1,–
CC(C)(C)c1ccc(-c2ccc3[nH]c(C(=O)NCC4CCNCC4)cc3c2)cc1,7,–
O=C(NCC1CCNCC1)c1cc2ccc(-c3ccc(N4CCCCC4)cc3)cc2[nH]1,7.9,–
O=C(NC1CCNCC1)c1coc2cc(-c3ccoc3)ccc12,2.86,–
N#Cc1ccc(-c2ccc3[nH]c(C(=O)NCC4CCNCC4)cc3c2)cc1,9.2,–
O=C(NC1CCNCC1)c1c[nH]c2cc(-c3ccncc3)ccc12,1,CC50 (U-87 MG): > 10 µM; IC50 (Genome polyprotein [1]): 10 µM; IC50 (Genome polyprotein [2]): 10.5 µM; EC68 (Zika virus): 10 µM
O=C(NCC1CCNCC1)c1cc2cc(-c3ccc(-c4ccsc4)cc3)ccc2[nH]1,1.1,–
CC(C)(C)c1ccc(-c2ccc3c(ccn3Cc3ccc(-c4ccoc4)cc3)c2)cc1,> 50,–
CC(C)(C)c1ccc(-c2ccc3[nH]cc(C(=O)NCC4CCNCC4)c3c2)cc1,11,–
O=C(NCC1CCNCC1)c1c[nH]c2nc(-c3ccc(C(F)(F)F)cc3)ccc12,18.1,–
O=C(NCC1CCNCC1)c1c[nH]c2nc(-c3ccc(CN4CCOCC4)cc3)ccc12,0.6,CC50 (U-87 MG): > 10 µM; EC68 (Zika virus): > 10 µM
O=C(NCC1CCNCC1)c1cc2ccc(-c3ccccc3)cc2[nH]1,9.4,–
O=C(NCC1CCNCC1)c1cc2cc(-c3ccncc3)ccc2[nH]1,37,–
NCc1ccc(-c2ccc3cc(C(=O)NCC4CCNCC4)[nH]c3c2)cc1,3.2,–
O=C(NCC1CCNCC1)c1cc2cc(-c3ccc(CN4CCCCC4)cc3)ccc2[nH]1,4.7,–
O=Cc1cccc(-c2ccc3[nH]cc(C(=O)NCC4CCNCC4)c3c2)c1,> 50,–
Cc1ccc(-c2ccc3c(C(=O)NCC4CCNCC4)c[nH]c3c2)cc1,48.9,IC50 (Genome polyprotein [1]): > 50 µM; IC50 (Genome polyprotein [2]): > 50 µM

SMILES,IC50 (Nonstructural protein 3) [µM],also measured
O=C(NCC1CCNCC1)c1cc2cc(-c3ccc(N4CCCC4)cc3)ccc2[nH]1,3.4,–
O=C(NCC1CCNCC1)c1cc2ccc(-c3ccsc3)cc2[nH]1,6.4,–
O=C(NCC1CCNCC1)c1cc2cc(-c3cn[nH]c3)ccc2[nH]1,6,–
CC(C)(C)c1ccc(-c2ccc3c(c2)c(C(=O)NCC2CCNCC2)cn3CCCC2CCNCC2)cc1,14.6,–
O=C(NCC1CCNCC1)c1c[nH]c2nc(-c3ccncc3)ccc12,1.9,–
N#Cc1ccc(-c2ccc3c(C(=O)NC4CCNCC4)coc3c2)cc1,> 50,–
CC(C)(C)c1ccc(-c2ccc3c(ccn3Cc3ccc(-c4ccncc4)cc3)c2)cc1,> 50,–
O=C(NCC1CCNCC1)c1c[nH]c2cc(-c3ccccc3F)ccc12,> 50,–
O=C(NCC1CCNCC1)c1cc2cc(-c3ccc(-c4ccoc4)cc3)ccc2[nH]1,0.87,–
O=C(NCC1CCNCC1)c1cc2ccc(-c3ccc(CCO)cc3)cc2[nH]1,45.6,–
O=C(NCC1CCNCC1)c1cc2ccc(C3=CCNCC3)cc2[nH]1,21,–
O=C(NCC1CCNCC1)c1c[nH]c2cc(-c3ccc(F)cc3)ccc12,> 50,–
O=C(NCC1CCNCC1)c1c[nH]c2nc(-c3ccc(CN4CCCCC4)cc3)ccc12,0.45,CC50 (U-87 MG): > 10 µM; IC50 (Genome polyprotein [1]): 9.2 µM; IC50 (Genome polyprotein [2]): 8.6 µM; EC68 (Zika virus): 10 µM
O=C(NCC1CCNCC1)c1cc2ccc(-c3ccc(CO)cc3)cc2[nH]1,3.1,CC50 (U-87 MG): > 10 µM; EC68 (Zika virus): > 10 µM
NCc1ccc(-c2ccc3[nH]c(C(=O)NCC4CCNCC4)cc3c2)cc1,9.5,–
O=C(NCC1CCNCC1)c1c[nH]c2cc(-c3ccc(-c4ccccc4)cc3)ccc12,4.2,CC50 (U-87 MG): > 10 µM; EC68 (Zika virus): > 10 µM
O=C(NCC1CCNCC1)c1cc2ccc(-c3cn[nH]c3)cc2[nH]1,0.99,CC50 (U-87 MG): > 10 µM; IC50 (Genome polyprotein [1]): 10.3 µM; IC50 (Genome polyprotein [2]): 3.5 µM; EC68 (Zika virus): > 10 µM
O=C(NCC1CCNCC1)c1c[nH]c2cc(-c3ccc(CN4CCCCC4)cc3)ccc12,3.1,CC50 (U-87 MG): > 10 µM; IC50 (Genome polyprotein [1]): 49.7 µM; IC50 (Genome polyprotein [2]): 32 µM; EC68 (Zika virus): 10 µM
O=C(NCC1CCNCC1)c1cc2cc(-c3ccc(N4CCOCC4)cc3)ccc2[nH]1,33,–
CC(C)(C)c1ccc(-c2ccc3cc(C(=O)NCC4CCNCC4)[nH]c3c2)cc1,–,IC50 (Genome polyprotein [1]): 15 µM; IC50 (Genome polyprotein [2]): 21.8 µM
N#Cc1cccc(-c2ccc3[nH]c(C(=O)NCC4CCNCC4)cc3c2)c1,30.5,–
O=C(NCC1CCNCC1)c1cc2ccc(-c3ccc(N4CCNCC4)cc3)cc2[nH]1,5.6,–
